# Assay outcomes deposited in PubChem by Johns Hopkins Ion Channel Center.
# Rows were chosen to be rich in hits. Some 2.3% of all compounds tested hit in one or more screens of this group.
# TRPC4 act: TRPC4 (mouse) channel activation | B-score at 10 µM | HEK293 TRPC4beta/mu-opioid, Fluo4 calcium fluorescence; stronger effect = higher value | actives 0.49% (n = 310,000) | AID 2237 | Q9QUQ5;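 active = B-score above 5 SD of library B-scores, and initial fluorescence ratio not above library mean plus 5 SD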;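 note: positive B-score marks a calcium rise read as TRPC4 activation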
#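 Test system: HEK293 cells stably co-expressing mouse TRPC4beta and mu-opioid receptor | Schedule: Fluo4 dye loading 45 min at room temperature, 110 s recording | Measured by: Kinetic Fluo4 calcium fluorescence, 5 s baseline at 1 Hz | Evaluation: B score of integrated ratio | Controls: Buffer (low) and maximal DAMGO (high)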
# TRPC6 activator: mouse TRPC6 channel activation | HEK293-TRPC6 membrane potential dye fluorescence; stronger effect = higher value | B-score at 10 µM | actives 0.13% (n = 310,000);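 active = B-score of the integrated fluorescence ratio above library mean plus 3 SD, and starting fluorescence ratio within library mean plus 5 SD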;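 note: higher score means more depolarization so channel activation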
# Target sequence (Q61143 whole entry, looked up): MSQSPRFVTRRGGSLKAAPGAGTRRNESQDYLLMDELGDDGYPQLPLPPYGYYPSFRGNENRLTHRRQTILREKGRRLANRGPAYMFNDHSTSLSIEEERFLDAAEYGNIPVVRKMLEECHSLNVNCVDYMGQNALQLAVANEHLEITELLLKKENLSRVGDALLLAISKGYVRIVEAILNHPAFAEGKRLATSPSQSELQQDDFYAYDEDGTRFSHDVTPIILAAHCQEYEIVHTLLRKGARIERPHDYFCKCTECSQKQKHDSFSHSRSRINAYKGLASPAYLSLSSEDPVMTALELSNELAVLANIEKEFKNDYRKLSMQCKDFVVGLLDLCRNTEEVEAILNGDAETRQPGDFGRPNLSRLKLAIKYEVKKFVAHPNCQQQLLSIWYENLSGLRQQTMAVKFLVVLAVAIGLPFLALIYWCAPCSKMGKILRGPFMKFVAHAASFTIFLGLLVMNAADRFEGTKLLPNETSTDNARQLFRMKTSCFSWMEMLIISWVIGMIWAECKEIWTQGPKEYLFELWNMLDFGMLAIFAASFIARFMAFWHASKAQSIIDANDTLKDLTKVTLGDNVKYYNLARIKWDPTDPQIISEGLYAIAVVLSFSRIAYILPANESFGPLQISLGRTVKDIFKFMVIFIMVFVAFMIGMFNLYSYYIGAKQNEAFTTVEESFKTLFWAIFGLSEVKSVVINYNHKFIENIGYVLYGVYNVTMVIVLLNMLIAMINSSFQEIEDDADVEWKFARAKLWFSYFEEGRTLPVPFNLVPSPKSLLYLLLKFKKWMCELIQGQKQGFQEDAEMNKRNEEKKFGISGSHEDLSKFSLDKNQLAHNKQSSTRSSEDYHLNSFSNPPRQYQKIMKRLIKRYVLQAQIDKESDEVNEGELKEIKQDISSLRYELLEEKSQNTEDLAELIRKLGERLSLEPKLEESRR
# TRPC6 inh: blocks the mouse TRPC6 cation channel | Q61143 | HEK293-TRPC6, membrane potential dye, ACh-evoked depolarization; stronger effect = lower value | B-score at 10 µM | actives 1.1% (n = 310,000) | AID 2553;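 active = B-score under library mean minus 3 SD, initial fluorescence not abnormally high, positive integrated signal ratio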;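 note: B-score derived from integrated fluorescence ratio over the kinetic read; more negative B-score means stronger inhibition of depolarization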
# TRPC4 inh: blocks the mouse TRPC4 cation channel | HEK293 TRPC4beta/mu-opioid, DAMGO-evoked Fluo4 calcium flux; stronger effect = lower value | B-score at 10 µM | Q9QUQ5 | actives 0.39% (n = 300,000) | AID 2247;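 active = B-score over 3 SD under the library average, no early fluorescence shift, positive overall ratio signal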
#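 Assay system: HEK293 cells with stable TRPC4beta plus mu-opioid receptor expression; Probe or stimulus: DAMGO in two steps, submaximal then maximal; Dosing: single-point compound dosing; Measured by: Fluo4 calcium-dye fluorescence, kinetic read; Read-out basis: B score from integrated Fluo4 fluorescence ratio.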
# TRPC4 PAM: TRPC4 (mouse) allosteric potentiation | B-score at 10 µM | actives 0.42% (n = 310,000) | HEK293 TRPC4beta/mu-opioid, DAMGO EC20, Fluo-4 Ca2+ flux; stronger effect = higher value | Q9QUQ5 | AID 2227;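 active = B-score of calcium response area above 5 SD of library B-scores, with initial fluorescence ratio within 5 SD of library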;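 note: B-score of integrated fluorescence ratio over time as area under calcium response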
# TRPC4 spec 2: mouse TRPC4 off-target activity of TRPC6 inhibitors, second screen; shares compounds with TRPC6 inh; HEK293 TRPC4/MOR, membrane potential dye fluorescence; channel activated by saturating DAMGO dose; inhibition, % at 10 µM; actives 42% (n = 920);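 active = compounds whose fluorescence signal differed from control wells by over 3 SD, either direction, in both duplicate plates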
# TRPC4 spec: tests whether TRPC6 inhibitors also affect mouse TRPC4 | shares compounds with TRPC6 inh | HEK293 TRPC4/mu-opioid, membrane potential fluorescence | activity change, negative = inhibition, % at 10 µM | actives 61% (n = 920) | AID 2777;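 active = rise or fall in signal beyond 3 SD of buffer-only wells in both replicate plates, either sign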;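 note: integrated kinetic ratio of fluorescence range over baseline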
# HEK293 MPD ctr 2-1: second check of TRPC6 inhibitor effects in parental HEK293 cells | shares compounds with TRPC6 inh | parental HEK293 membrane potential dye fluorescence; maximal acetylcholine challenge after compound addition | signal change vs control, % at 10 µM | actives 31% (n = 920);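 active = membrane potential signal moving either way by over 3 SD of the maximum-effect control, in both duplicate plates, meaning non-specific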
# HEK293 MPD ctr-1: counter-screen for TRPC6 inhibitors: effect in parental HEK293 cells; shares compounds with TRPC6 inh; parental HEK293 membrane potential dye fluorescence; actives 60% (n = 920); membrane potential signal change, % at 10 µM;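 active = membrane potential signal shifting up or down by more than 3 SD of buffer-only wells, on both duplicate plates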
# HEK293 MPD ctr-2: parental HEK293 nonspecific activity of TRPC6 modulators. shares compounds with TRPC6 inh. membrane potential dye fluorescence. membrane potential signal change, % at 10 µM. actives 51% (n = 2,400). AID 488924;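 active = membrane potential signal moves up or down beyond 5 SD from buffer-only wells, on both duplicate plates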
# HEK293 MPD ctr 2-2: second counter-screen for TRPC6 modulators: effect in parental HEK293 cells | membrane potential dye fluorescence; after compound, maximal acetylcholine stimulation | actives 14% (n = 2,400) | inhibition, % at 10 µM | AID 488926 | shares compounds with TRPC6 inh;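 active = membrane potential signal drops by more than 5 SD from the mean control signal, in both duplicate plates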;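 note: plate controls were acetylcholine ECmax control wells for no effect and buffer only wells for full effect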
# TRPC4 ctr mod: mouse TRPC4 off-target activity of TRPC6 modulators. shares compounds with TRPC6 inh. HEK293 TRPC4/mu-opioid, membrane potential fluorescence. percent change from control (negative = decrease, positive = increase), % at 10 µM. actives 69% (n = 2,400). AID 488927;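 active = membrane potential signal moved up or down beyond 5 SD of buffer control wells, in both duplicate plates, actives on both sides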;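 note: plate controls were assay buffer wells for no effect and DAMGO maximal-effect wells for full effect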
# TRPC4 ctr inh 2: mouse TRPC4 off-target activity of TRPC6 modulators, second screen | shares compounds with TRPC6 inh | HEK293 TRPC4/mu-opioid, membrane potential dye fluorescence; stimulated with maximal-effect DAMGO | inhibition, % at 10 µM | actives 55% (n = 2,400);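 active = drop in membrane potential signal beyond 5 SD of the control wells in both duplicate plates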;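 note: TRPC4 counter screen for TRPC6 hits run under conditions tuned for TRPC6 not TRPC4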
# TRPC6 block conf: mouse TRPC6 inhibitor confirmation; shares compounds with TRPC6 inh; HEK293-TRPC6, membrane potential dye, ACh-evoked depolarization; inhibition, % at 10 µM; actives 43% (n = 3,300); AID 488960;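 active = fluorescence ratio falls more than 5 SD below the full-stimulation control mean, in both duplicate runs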;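 note: integrated fluorescence ratio of peak minus minimum over baseline after agonist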
# TRPC6 act conf: confirmation of mouse TRPC6 activators. shares compounds with TRPC6 inh. HEK293-TRPC6 membrane potential dye fluorescence, FDSS. activation, % at 10 µM. actives 11% (n = 2,800). AID 488961;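 active = ratio signal rise beyond 5 SD above unstimulated control wells' mean, seen in both duplicate runs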;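 note: plate controls were buffer EC0 wells for no effect and acetylcholine ECmax response for full effect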
# Numbers without * were called inactive; i = inactive; · = no result given.
SMILES,TRPC4 act,TRPC6 activator,TRPC6 inh,TRPC4 inh,TRPC4 PAM,HEK293 MPD ctr-2,HEK293 MPD ctr 2-2,TRPC4 ctr mod,TRPC4 ctr inh 2,TRPC6 block conf,TRPC6 act conf,others
CCCCOc1ccc(-c2nnc(-c3cc[n+](C)cc3)o2)cc1,i,i,-8.2*,i,i,·,·,·,·,i,i,TRPC4 spec 2=i;TRPC4 spec=-11%*;HEK293 MPD ctr 2-1=-69%*;HEK293 MPD ctr-1=-200%*
CCCCNC(=O)c1cc2c(=O)n3cccc(C)c3nc2n(CCN2CCOCC2)c1=N,i,i,-6.6*,i,i,·,·,·,·,i,i,TRPC4 spec 2=i;TRPC4 spec=i;HEK293 MPD ctr 2-1=-26%*;HEK293 MPD ctr-1=i
C=COCCNC(=S)N1CCOCCOCCN(C(=S)NCCOC=C)CCOCCOCC1,i,i,i,i,i,·,·,·,·,·,·,
O=C(NCCc1cccs1)C(c1ccccc1)c1ccccc1,i,i,i,i,i,·,·,·,·,·,·,
Cc1ccc(CNCCC2=CCCCC2)cc1,i,i,-7.1*,i,i,·,·,·,·,i,i,TRPC4 spec 2=i;TRPC4 spec=i;HEK293 MPD ctr 2-1=i;HEK293 MPD ctr-1=i
CCC1CCCCN1CCCNC(=O)c1ccc(N2CCCC2=O)cc1 (centres undefined),i,i,i,i,i,·,·,·,·,·,·,
Cc1ccc2nc(SCC(=O)N3CCCCC3)nc(=O)n2c1,i,i,i,i,i,·,·,·,·,·,·,
CN1CCN(Cc2nc3ccccc3c(=O)n2CC#N)CC1,i,i,-6.9*,i,i,·,·,·,·,i,i,TRPC4 spec 2=i;TRPC4 spec=i;HEK293 MPD ctr 2-1=i;HEK293 MPD ctr-1=i
O=C(NCc1ccc(Cl)cc1)C(=O)NCC1OCCN1C(=O)c1cccs1 (centres undefined),i,i,i,i,i,·,·,·,·,·,·,
Cc1ccc(NC(=O)COc2ccccc2CNC(C)(C)CC(C)(C)C)cc1,i,14*,i,i,i,296%*,i,71%*,i,i,176%*,
O=[N+]([O-])c1ccc2nc(/C=C/c3ccc(Cl)cc3)[nH]c2c1,i,i,i,i,i,·,·,·,·,·,·,
O=C(NCC(=O)N(c1ccc2c(c1)OCCO2)C(C(=O)NC1CCCC1)c1ccco1)c1ccco1 (centres undefined),i,i,-7.7*,i,i,·,·,·,·,62%*,·,TRPC4 spec 2=i;TRPC4 spec=1.1%*;HEK293 MPD ctr 2-1=i;HEK293 MPD ctr-1=0.7%*
Cc1nn(C)c(C)c1S(=O)(=O)NCCc1ccc(Cl)cc1,i,i,i,i,i,·,·,·,·,·,·,
CCC1(C)Cc2c(sc3[nH]c(=S)[nH]c(=S)c23)CO1 (centres undefined),i,i,-8.9*,i,i,·,·,·,·,i,i,TRPC4 spec 2=i;TRPC4 spec=i;HEK293 MPD ctr 2-1=i;HEK293 MPD ctr-1=i
O=C(c1ccco1)N1CCN(S(=O)(=O)c2ccc(Oc3ccccc3)cc2)CC1,i,i,-13*,i,i,·,·,·,·,i,i,TRPC4 spec 2=i;TRPC4 spec=2.1%*;HEK293 MPD ctr 2-1=232%*;HEK293 MPD ctr-1=1.1%*
O=C(c1cccc(-n2cccc2)c1)N1CCN(S(=O)(=O)c2ccccc2)CC1,i,i,-7*,i,i,·,·,·,·,66%*,i,TRPC4 spec 2=i;TRPC4 spec=i;HEK293 MPD ctr 2-1=i;HEK293 MPD ctr-1=i
Nc1nc(NCc2ccccc2Cl)n(-c2ccccc2)n1,i,i,i,i,i,·,·,·,·,·,·,
CC1(C)CC(=O)C(C(O)c2ccccc2)C(C)(C)N1 (centres undefined),i,i,i,i,i,·,·,·,·,·,·,
CCc1cc(CNC(=O)c2ccc(OC3CCN(CCc4ccccc4)CC3)cc2)on1,i,i,i,i,i,·,·,·,·,·,·,
Cc1cc(N2CCCC2)nc2ccc(NC(=S)NCCCN3CCC(C)CC3)cc12,i,i,-7.2*,i,i,·,·,·,·,i,i,TRPC4 spec 2=76%*;TRPC4 spec=-14%*;HEK293 MPD ctr 2-1=18%*;HEK293 MPD ctr-1=-192%*
Cc1ccc(Nc2cc(C)nc3c(C)cccc23)cc1,i,i,-6.8*,-7*,i,·,·,·,·,98%*,i,TRPC4 spec 2=20%*;TRPC4 spec=i;HEK293 MPD ctr 2-1=22%*;HEK293 MPD ctr-1=-196%*
Cn1c(CCN2CCCCC2)nc2cc([N+](=O)[O-])ccc21,i,i,-5.8*,i,i,-200%*,i,-32%*,38%*,i,i,
O=C(NCc1ccc(Cl)cc1)C(=O)NCC1OCCCN1S(=O)(=O)c1cccs1 (centres undefined),i,i,i,i,i,·,·,·,·,·,·,
C=CCOc1ccc(Br)cc1CNC(C)(C)C,i,i,-6.1*,i,i,214%*,98%*,52%*,100%*,80%*,·,
O=C(NCc1ccccn1)C1CC(c2ccccc2O)=NO1 (centres undefined),i,i,-5.4*,i,i,i,i,i,i,i,i,
CC(C)n1cnc2c(N(C)c3ccccc3)nc(N(CCN(C)C)Cc3ccccc3)nc21,110*,i,-5.8*,i,i,87%*,i,40%*,96%*,48%*,i,
Cc1ccc(S(=O)(=O)N2CCN(C(=O)CCc3nc4ccccc4c(=O)[nH]3)CC2)c(C)c1,i,i,i,i,i,·,·,·,·,·,·,
CCOC(=O)c1cc2c(=O)n3ccccc3nc2n(CC(C)C)c1=NC(=O)c1ccco1,i,i,i,i,i,·,·,·,·,·,·,
Cc1cc(C)nc(N2CCN(c3ccc(F)cc3)CC2)n1,i,i,i,i,i,·,·,·,·,·,·,
